Test system: Fibroblast
Experiment: Multiplex assay against human fibroblast
Format: toxicity, cell-based
Outline: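 Per cents of healthy-nucleus cells form the tubulin, mitochondrial-mass and membrane-permeability phenotype values. Live cells were stained at seeding with Hoechst33342, BioTracker Green Microtubule Cytoskeleton Dye, MitoTracker Red and Annexin V Alexa Fluor 680. After compound addition they were imaged on a CQ1 microscope at 37°C and 5% CO2, and CellPathfinder machine-learning gating split them into Hoechst high-intensity objects or normal cells, normal cells into healthy, pyknosed or fragmented nuclei, and pyknosed cells into mitotic or apoptotic.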

[1] = 12 h, 1 µM, compound concentration 1 uM, replicate 1
[2] = 12 h, 1 µM, compound concentration 1 uM, replicate 2
[3] = 12 h, 10 µM, compound concentration 10 uM, replicate 1
[4] = 12 h, 10 µM, compound concentration 10 uM, replicate 2
[5] = 24 h, 1 µM, compound concentration 1 uM, replicate 1
[6] = 24 h, 1 µM, compound concentration 1 uM, replicate 2
[7] = 24 h, 10 µM, compound concentration 10 uM, replicate 1
[8] = 24 h, 10 µM, compound concentration 10 uM, replicate 2
[9] = 48 h, 1 µM, compound concentration 1 uM, replicate 1
[10] = 48 h, 1 µM, compound concentration 1 uM, replicate 2
[11] = 48 h, 10 µM, compound concentration 10 uM, replicate 1
[12] = 48 h, 10 µM, compound concentration 10 uM, replicate 2

With `N#Cc1cc(F)cc(-c2nc(-c3ccc(F)cn3)no2)c1` the “Population Apoptotic (%)” value [1] was 28%, the “Population Fragmented Nuclei (%)” value [1] was 21% and the “Population Healthy Nuclei (%)” value [1] was 63%. For the same molecule, the “Population Hoechst High Intensity Objects (%)” value [1] was 0%, the “Population Membrane Permeable-Phenotype (%)” value [1] was 2% and the “Population Mitochondria Different-Phenotype (%)” value [1] was 5%. The “Population Mitotic Cells (%)” value [1] was 71%, the “Population Normal (%)” value [1] was 100% and the “Population Pyknosed Nuclei (%)” value [1] was 15%. The “Population Tubulin-Different-Phenotype (%)” value [1] was 22%, the “Total Cell Count” value [1] was 136 and the “Population Apoptotic (%)” value [2] was 38%. For the same molecule, the “Population Fragmented Nuclei (%)” value [2] was 32%, the “Population Healthy Nuclei (%)” value [2] was 37% and the “Population Hoechst High Intensity Objects (%)” value [2] was 6%. For the same molecule, the “Population Membrane Permeable-Phenotype (%)” value [2] was 15%, the “Population Mitochondria Different-Phenotype (%)” value [2] was 6% and the “Population Mitotic Cells (%)” value [2] was 61%. For the same molecule, the “Population Normal (%)” value [2] was 93%, the “Population Pyknosed Nuclei (%)” value [2] was 29% and the “Population Tubulin-Different-Phenotype (%)” value [2] was 48%. The “Total Cell Count” value [2] was 93, the “Population Apoptotic (%)” value [3] was 48% and the “Population Fragmented Nuclei (%)” value [3] was 15%. For the same molecule, the “Population Healthy Nuclei (%)” value [3] was 67%, the “Population Hoechst High Intensity Objects (%)” value [3] was 1% and the “Population Membrane Permeable-Phenotype (%)” value [3] was 2%. The “Population Mitochondria Different-Phenotype (%)” value [3] was 5%, the “Population Mitotic Cells (%)” value [3] was 51% and the “Population Normal (%)” value [3] was 98%. For the same molecule, the “Population Pyknosed Nuclei (%)” value [3] was 17%, the “Population Tubulin-Different-Phenotype (%)” value [3] was 23% and the “Total Cell Count” value [3] was 179. For the same molecule, the “Population Apoptotic (%)” value [4] was 28%, the “Population Fragmented Nuclei (%)” value [4] was 42% and the “Population Healthy Nuclei (%)” value [4] was 32%. The “Population Hoechst High Intensity Objects (%)” value [4] was 8%, the “Population Membrane Permeable-Phenotype (%)” value [4] was 9% and the “Population Mitochondria Different-Phenotype (%)” value [4] was 12%. The “Population Mitotic Cells (%)” value [4] was 72%, the “Population Normal (%)” value [4] was 91% and the “Population Pyknosed Nuclei (%)” value [4] was 24%. The “Population Tubulin-Different-Phenotype (%)” value [4] was 36%, the “Total Cell Count” value [4] was 110 and the “Population Apoptotic (%)” value [5] was 40%. The “Population Fragmented Nuclei (%)” value [5] was 19%, the “Population Healthy Nuclei (%)” value [5] was 68% and the “Population Hoechst High Intensity Objects (%)” value [5] was 2%. For the same molecule, the “Population Membrane Permeable-Phenotype (%)” value [5] was 1%, the “Population Mitochondria Different-Phenotype (%)” value [5] was 3% and the “Population Mitotic Cells (%)” value [5] was 60%. The “Population Normal (%)” value [5] was 97%, the “Population Pyknosed Nuclei (%)” value [5] was 11% and the “Population Tubulin-Different-Phenotype (%)” value [5] was 18%. The “Total Cell Count” value [5] was 131, the “Population Apoptotic (%)” value [6] was 27% and the “Population Fragmented Nuclei (%)” value [6] was 39%. For the same molecule, the “Population Healthy Nuclei (%)” value [6] was 38%, the “Population Hoechst High Intensity Objects (%)” value [6] was 7% and the “Population Membrane Permeable-Phenotype (%)” value [6] was 12%. The “Population Mitotic Cells (%)” value [6] was 72%, the “Population Normal (%)” value [6] was 92% and the “Population Pyknosed Nuclei (%)” value [6] was 22%. For the same molecule, the “Population Tubulin-Different-Phenotype (%)” value [6] was 58%, the “Total Cell Count” value [6] was 88 and the “Population Apoptotic (%)” value [7] was 70%. The “Population Fragmented Nuclei (%)” value [7] was 12%, the “Population Healthy Nuclei (%)” value [7] was 70% and the “Population Hoechst High Intensity Objects (%)” value [7] was 4%. The “Population Membrane Permeable-Phenotype (%)” value [7] was 0%, the “Population Mitochondria Different-Phenotype (%)” value [7] was 6% and the “Population Mitotic Cells (%)” value [7] was 29%. The “Population Normal (%)” value [7] was 95%, the “Population Pyknosed Nuclei (%)” value [7] was 16% and the “Population Tubulin-Different-Phenotype (%)” value [7] was 22%. For the same molecule, the “Total Cell Count” value [7] was 170, the “Population Apoptotic (%)” value [8] was 35% and the “Population Fragmented Nuclei (%)” value [8] was 47%. For the same molecule, the “Population Healthy Nuclei (%)” value [8] was 33%, the “Population Hoechst High Intensity Objects (%)” value [8] was 11% and the “Population Membrane Permeable-Phenotype (%)” value [8] was 5%. The “Population Mitochondria Different-Phenotype (%)” value [8] was 11%, the “Population Mitotic Cells (%)” value [8] was 65% and the “Population Normal (%)” value [8] was 88%. For the same molecule, the “Population Pyknosed Nuclei (%)” value [8] was 18%, the “Population Tubulin-Different-Phenotype (%)” value [8] was 41% and the “Total Cell Count” value [8] was 120. For the same molecule, the “Population Apoptotic (%)” value [9] was 61%, the “Population Fragmented Nuclei (%)” value [9] was 21% and the “Population Healthy Nuclei (%)” value [9] was 68%. For the same molecule, the “Population Hoechst High Intensity Objects (%)” value [9] was 1%, the “Population Membrane Permeable-Phenotype (%)” value [9] was 0% and the “Population Mitochondria Different-Phenotype (%)” value [9] was 3%. For the same molecule, the “Population Mitotic Cells (%)” value [9] was 38%, the “Population Normal (%)” value [9] was 98% and the “Population Pyknosed Nuclei (%)” value [9] was 9%. The “Population Tubulin-Different-Phenotype (%)” value [9] was 23%, the “Total Cell Count” value [9] was 137 and the “Population Apoptotic (%)” value [10] was 50%. For the same molecule, the “Population Fragmented Nuclei (%)” value [10] was 45%, the “Population Healthy Nuclei (%)” value [10] was 32% and the “Population Hoechst High Intensity Objects (%)” value [10] was 5%. For the same molecule, the “Population Membrane Permeable-Phenotype (%)” value [10] was 3%, the “Population Mitochondria Different-Phenotype (%)” value [10] was 7% and the “Population Mitotic Cells (%)” value [10] was 50%. The “Population Normal (%)” value [10] was 94%, the “Population Pyknosed Nuclei (%)” value [10] was 22% and the “Population Tubulin-Different-Phenotype (%)” value [10] was 57%. For the same molecule, the “Total Cell Count” value [10] was 85, the “Population Apoptotic (%)” value [11] was 84% and the “Population Fragmented Nuclei (%)” value [11] was 20%. The “Population Healthy Nuclei (%)” value [11] was 63%, the “Population Hoechst High Intensity Objects (%)” value [11] was 7% and the “Population Membrane Permeable-Phenotype (%)” value [11] was 0%. For the same molecule, the “Population Mitochondria Different-Phenotype (%)” value [11] was 11%, the “Population Mitotic Cells (%)” value [11] was 16% and the “Population Normal (%)” value [11] was 92%. The “Population Pyknosed Nuclei (%)” value [11] was 16%, the “Population Tubulin-Different-Phenotype (%)” value [11] was 28% and the “Total Cell Count” value [11] was 162. For the same molecule, the “Population Apoptotic (%)” value [12] was 50%, the “Population Fragmented Nuclei (%)” value [12] was 44% and the “Population Healthy Nuclei (%)” value [12] was 38%. The “Population Hoechst High Intensity Objects (%)” value [12] was 5%, the “Population Membrane Permeable-Phenotype (%)” value [12] was 15% and the “Population Mitochondria Different-Phenotype (%)” value [12] was 5%. The “Population Mitotic Cells (%)” value [12] was 50%, the “Population Normal (%)” value [12] was 94% and the “Population Pyknosed Nuclei (%)” value [12] was 17%. For the same molecule, the “Population Tubulin-Different-Phenotype (%)” value [12] was 50% and the “Total Cell Count” value [12] was 110.

— ChEMBL document CHEMBL5058577, “EUbOPEN Chemogenomics Library 2 (Multiplex)” (2022)
